Test results reported in ChEMBL document CHEMBL1139359, “Novel chemotactic For-Met-Leu-Phe-OMe (fMLF-OMe) analogues based on met residue replacement by 4-amino-proline scaffold: synthesis and bioactivity” (2009).
Active and inactive are the calls of the source. The calls are words filed in the database; no cut-off is given here.

Experiments:
Neutrophil [1] = assay: Induction of chemotactic activity in human neutrophil assessed as chemotactic index at 1 nM; assay type: functional
Procedure, shortened: (§1)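 Neutrophils from healthy donors were purified by dextran sedimentation, Ficoll-Paque centrifugation and hypotonic red-cell lysis, then held in KRPG pH 7.4. Peptide placed in lower well of a 48-well microchemotaxis chamber, diluted in KRPG with 1 mg/mL BSA, tested at 10^–13 to 10^–5 M. Migration into filter scored by leading-front method. C.I. = (test − buffer migration)/buffer migration. Mean of six experiments run in duplicate.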

Neutrophil [2] = assay: Induction of lysozyme release in human neutrophil at 1 uM; assay type: functional
Procedure, shortened: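 Cells at 3×10^6/well, in triplicate wells, preincubated with 5 µg/mL cytochalasin B at 37 °C for 15 min, then peptide (final 10^–10–5·10^–5 M) for 15 min. Plates spun 400g for 5 min. Supernatant lysozyme measured nephelometrically as rate of Micrococcus lysodeikticus cell-wall lysis at 465 nm. Expressed as net % of total content released by 0.1% Triton X-100. Mean of five experiments in duplicate.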

Neutrophil [3] = assay: Inhibition of fMLF-OMe-induced chemotactic index in human neutrophil at 100 uM; assay type: functional; design: Activity: scale not given: the % may be the effect or the level left; details: for inhibition at 100 µM: Homo sapiens, Neutrophil
Procedure, shortened: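 Human neutrophils, chemotaxis toward 10 nM fMLF-OMe in microchemotaxis chamber, measured with increasing concentrations of test peptide. Inhibition scored on chemotactic index (test − buffer migration over buffer migration), with migration assessed by leading-front method.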

Neutrophil [4] = assay: Induction of superoxide anion radicals production in human neutrophil at 10 uM; assay type: functional
Procedure, shortened: (§2)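 Donor neutrophils (dextran/Ficoll/hypotonic lysis, KRPG pH 7.4) pretreated with 5 µg/mL cytochalasin B for 5 min. Peptide then added at 10^–10–5·10^–5 M at 37 °C in microplate reader. Cytochrome c reduction read as absorbance difference 550 vs 468 nm (absorptivity 18.5 mmol^–1 cm^–1). Expressed as net nmol O2− per 10^6 cells per 5 min, mean of six experiments in duplicate.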

Neutrophil [5] = assay: Inhibition of fMLF-OMe-induced lysozyme release in human neutrophil assessed as lysis of Micrococcus lysodeikticus cell wall by nephelometry; assay type: functional, cell-based
Neutrophil [6] = assay: Inhibition of fMLF-OMe-induced superoxide anion radicals production in human neutrophil; assay type: functional, cell-based
Neutrophil [7] = assay: Induction of chemotactic activity in human neutrophil at 0.1 nM; assay type: functional; procedure, shortened: as §1
Neutrophil [8] = assay: Induction of superoxide anion radicals production in human neutrophil at 1 uM; assay type: functional; procedure, shortened: as §2

Question: `COC(=O)[C@H](Cc1ccccc1)NC(=O)[C@H](CC(C)C)NC(=O)[C@@H]1C[C@H](NC(=O)OC(C)(C)C)CN1C(=O)OC(C)(C)C` was tested. Which Activity (Neutrophil [1]) did it give?
Answer: The Activity was 0.4.

Question: What about the Activity (Neutrophil [2]) of the same molecule?
Answer: The Activity was 12%.

Question: What about the inhibition at 100 µM (Neutrophil [3]) of the same molecule?
Answer: The inhibition at 100 µM was 60%.

Question: What about the Activity (Neutrophil [4]) of the same molecule?
Answer: The Activity was 14.6 nmol.

Question: And the Activity (Neutrophil [5])?
Answer: The Activity was “inactive”.

Question: `COC(=O)[C@H](Cc1ccccc1)NC(=O)[C@H](CC(C)C)NC(=O)[C@@H]1C[C@H](NC=O)CN1C(=O)OC(C)(C)C` was tested. Which Activity (Neutrophil [1]) did it give?
Answer: Its Activity is 0.34.

Question: And the Activity (Neutrophil [2])?
Answer: Its Activity is 12%.

Question: And the Activity (Neutrophil [4])?
Answer: The Activity was 2 nmol.

Question: And the Activity (Neutrophil [6])?
Answer: The Activity was “inactive”.

Question: Which Activity (Neutrophil [2]) does the source give for `COC(=O)[C@H](Cc1ccccc1)NC(=O)[C@H](CC(C)C)NC(=O)[C@@H]1C[C@H](NC=O)CN1C=O` here?
Answer: Its Activity is 24%.

Question: And the Activity (Neutrophil [7])?
Answer: Its Activity is 0.7.

Question: And the Activity (Neutrophil [4]; in the assay text read “1 uM” for “10 uM”)?
Answer: Its Activity is 4 nmol.

Question: And the Activity (Neutrophil [5])?
Answer: Its Activity is “inactive”.

Question: For `COC(=O)[C@H](Cc1ccccc1)NC(=O)[C@H](CC(C)C)NC(=O)[C@@H]1C[C@@H](NC(=O)OC(C)(C)C)CN1C(=O)OC(C)(C)C`, which Activity (Neutrophil [2]) is on record?
Answer: The Activity was 18%.

Question: What about the inhibition at 100 µM (Neutrophil [3]) of the same molecule?
Answer: Its inhibition at 100 µM is 60%.

Question: And the Activity (Neutrophil [7])?
Answer: The Activity was 0.45.

Question: And the Activity (Neutrophil [4])?
Answer: The Activity was 2 nmol.

Question: And the Activity (Neutrophil [5])?
Answer: Its Activity is “inactive”.

Question: `COC(=O)[C@H](Cc1ccccc1)NC(=O)[C@H](CC(C)C)NC(=O)[C@@H]1C[C@@H](NC=O)CN1C(=O)OC(C)(C)C` was tested. Which Activity (Neutrophil [1]) did it give?
Answer: Its Activity is 0.4.

Question: And the Activity (Neutrophil [2])?
Answer: Its Activity is 13%.

Question: What about the Activity (Neutrophil [3]) of the same molecule?
Answer: Its Activity is 73%.

Question: What about the Activity (Neutrophil [4]) of the same molecule?
Answer: Its Activity is 1 nmol.

Question: What about the Activity (Neutrophil [6]) of the same molecule?
Answer: The Activity was “inactive”.

Question: `COC(=O)[C@H](Cc1ccccc1)NC(=O)[C@H](CC(C)C)NC(=O)[C@H](CCSC)NC=O` was tested. Which Activity (Neutrophil [1]) did it give?
Answer: The Activity was 1.1.

Question: And the Activity (Neutrophil [2])?
Answer: Its Activity is 60%.

Question: And the Activity (Neutrophil [8])?
Answer: Its Activity is 52 nmol.

Question: `COC(=O)[C@H](Cc1ccccc1)NC(=O)[C@H](CC(C)C)NC(=O)[C@@H]1C[C@@H](NC=O)CN1C=O` was tested. Which Activity (Neutrophil [2]) did it give?
Answer: The Activity was 15%.

Question: What about the Activity (Neutrophil [7]) of the same molecule?
Answer: The Activity was 0.75.

Question: And the Activity (Neutrophil [8])?
Answer: Its Activity is 5 nmol.

Question: What about the Activity (Neutrophil [5]) of the same molecule?
Answer: Its Activity is “inactive”.
